Measurements: ChEMBL document CHEMBL1125363, “Novel piperidine sigma receptor ligands as potential antipsychotic drugs” (J Med Chem, 1992)

How the values were obtained:
[1] = target: Serotonin 2 (5-HT2) receptor (Mus musculus, UniProt Q02152+P34968+P35363); experiment: In vitro binding affinity for serotonin 5-hydroxytryptamine (5-HT) 2 receptors; assay type: protein assay
D(2) dopamine receptor = D(2) dopamine receptor (Mus musculus, UniProt P61168); experiment: In vitro binding affinity towards dopamine receptor D2
Chain of D(2) dopamine receptor (P61168 whole entry): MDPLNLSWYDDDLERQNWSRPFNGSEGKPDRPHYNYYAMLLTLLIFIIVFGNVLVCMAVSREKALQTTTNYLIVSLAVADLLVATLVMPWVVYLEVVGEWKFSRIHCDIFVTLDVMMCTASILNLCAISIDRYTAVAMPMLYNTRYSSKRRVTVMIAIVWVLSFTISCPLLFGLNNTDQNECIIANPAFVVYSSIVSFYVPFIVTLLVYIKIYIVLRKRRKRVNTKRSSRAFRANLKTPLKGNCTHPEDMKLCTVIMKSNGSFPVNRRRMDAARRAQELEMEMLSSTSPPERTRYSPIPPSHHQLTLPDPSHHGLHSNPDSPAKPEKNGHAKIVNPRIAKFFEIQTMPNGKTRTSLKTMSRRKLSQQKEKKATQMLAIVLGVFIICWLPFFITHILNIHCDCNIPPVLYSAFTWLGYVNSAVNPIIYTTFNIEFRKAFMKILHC

[2] = target: Sigma non-opioid intracellular receptor 1 (Mus musculus, UniProt O55242); experiment: In vitro binding affinity for the mouse sigma opioid receptor
Chain of Sigma non-opioid intracellular receptor 1 (O55242 whole entry): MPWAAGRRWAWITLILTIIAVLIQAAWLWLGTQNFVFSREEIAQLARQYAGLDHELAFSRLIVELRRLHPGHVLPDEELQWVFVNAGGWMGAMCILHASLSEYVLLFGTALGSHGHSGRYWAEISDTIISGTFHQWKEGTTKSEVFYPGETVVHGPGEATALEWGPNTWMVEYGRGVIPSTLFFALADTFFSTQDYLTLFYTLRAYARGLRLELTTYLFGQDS

Mus musculus = species: Mus musculus; experiment: Oral potency tested by using anti-mescaline test; assay type: functional
How it was run: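 Mice; mescaline was given to evoke hallucinogen-type behaviour, and the test compound was dosed orally to antagonise it. Potency is the ED50 in mg/kg po. Some ED50s are the average of three measurements.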

Row | Compound | Ki [1] | IC50 (D(2) dopamine receptor) | Ki [2] | ED50 (Mus musculus)
1 | COc1ccc(-c2ccc(OCC3CCN(CC4CC4)CC3)cc2)cc1 |  | 7220 nM | 218 nM | 
2 | O=C(CCCN1CCC(C(=O)Cc2ccc(F)cc2)CC1)c1ccc(F)cc1 | 17 nM |  | 40 nM | 1.9 mg/kg
3 | O.OC(CC1CCN(CCc2ccccc2)CC1)c1ccc(F)cc1 (configuration not stated) | 101 nM | 806 nM | 7 nM | < 10 mg/kg
4 | OC(Cc1ccc(F)cc1)C1CCN(CCCCc2ccccc2)CC1 (configuration not stated) | 65 nM | 900 nM | 11 nM | 18 mg/kg
5 | O.OC(Cc1ccc(F)cc1)C1CCN(CCCc2ccccc2)CC1 (configuration not stated) | 41 nM | 1700 nM | 7 nM | 
6 | O=C(CC1CCCN(CC2CC2)C1)c1ccc(F)cc1 (configuration not stated) |  | 185 nM | 17 nM | 1.3 mg/kg
7 | O=C(CC1CCCN(Cc2ccccc2)C1)c1ccc(F)cc1 (configuration not stated) |  | 34 nM | 14 nM | 1.1 mg/kg
8 | CC1CC1CN1CCC(COc2ccc(F)cc2)CC1.O=C(O)/C=C\C(=O)O (configuration not stated) | 24 nM | 945 nM | 5 nM | > 10 mg/kg
9 | Nc1ccc(C(=O)CC2CCN(CC3CC3)CC2)cc1.O |  | > 10000 nM | 146 nM | 10 mg/kg
10 | OC(CC1CCN(CCC2CC2)CC1)c1ccc(F)cc1 (configuration not stated) |  | > 10000 nM | 155 nM | 
11 | FC(F)(F)c1ccc(OCC2CCN(Cc3ccccc3)CC2)cc1 | 350 nM | 1930 nM | 2 nM | 6 mg/kg
12 | c1cc(OCC2CCN(CC3CC3)CC2)ccn1 |  | > 10000 nM | 175 nM | 
13 | O=C(CC1CCN(CCc2ccc(Cl)cc2)CC1)c1ccc(F)cc1 | 8.4 nM | 14 nM | 5 nM | 1.8 mg/kg
14 | C[S+]([O-])c1ccc(C(=O)CC2CCN(Cc3ccccc3)CC2)cc1.O (configuration not stated) | 204 nM | > 10000 nM | 53 nM | > 30 mg/kg
15 | O=C(CC1CCN(CCc2ccc(F)cc2)CC1)c1ccc(F)cc1 | 10 nM | 57 nM | 7 nM | 0.13 mg/kg
16 | O=C(CC1CCN(Cc2ccccc2)CC1)c1ccc(-c2ccccc2)cc1 | > 100 nM | 3010 nM | 33 nM | 30 mg/kg

Row | Compound | Ki [1] | IC50 (D(2) dopamine receptor) | Ki [2] | ED50 (Mus musculus)
17 | CC(=O)c1ccc(OCC2CCN(CC3CC3)CC2)cc1 | > 1000 nM | 539 nM | 9 nM | > 30 mg/kg
18 | [O-][S+](CC1CCN(CCC2CC2)CC1)c1ccc(F)cc1 (configuration not stated) |  | > 10000 nM | 310 nM | 
19 | CN(C)S(=O)(=O)c1ccc(OCC2CCN(CC3CC3)CC2)cc1 |  |  | > 10000 nM | 
20 | O.c1ccc(CN2CCC(COc3ccc4ccccc4c3)CC2)cc1 | 173 nM | 1020 nM | 6 nM | > 30 mg/kg
21 | O.O=C(Cc1ccc(F)cc1)C1CCN(Cc2ccccc2)CC1.O=C(O)/C=C\C(=O)O | 290 nM | 4560 nM | 3 nM | 18 mg/kg
22 | COc1cc(OCC2CCN(CC3CC3)CC2)cc(OC)c1OC.Cl | 8706 nM | > 10000 nM | 50 nM | > 30 mg/kg
23 | Br.CN(C)c1ccc(C(=O)CC2CCN(CC3CC3)CC2)cc1.O | 559 nM | > 10000 nM | 33 nM | 30 mg/kg
24 | Cl.OC(CC1CCN(Cc2ccccc2)CC1)c1ccc(C(F)(F)F)cc1 (configuration not stated) | > 100 nM | > 10000 nM | 6 nM | > 30 mg/kg
25 | Cl.Clc1ccc(OCC2CCN(CC3CC3)CC2)cc1Cl | 87 nM | 1650 nM | 8 nM | 3.3 mg/kg
26 | Cl.Fc1ccc(COCC2CCN(Cc3ccc(OCc4ccccc4)cc3)CC2)cc1 | < 100 nM | 773 nM | 27 nM | < 30 mg/kg
27 | CSc1ccc(OCC2CCN(CC3CC3)CC2)cc1.Cl | 114 nM | 1980 nM | 7 nM | > 30 mg/kg
28 | Fc1ccc(COCC2CCN(CCCc3ccccc3)CC2)cc1 |  | > 10000 nM | 304 nM | 
29 | CCNc1ccc(OCC2CCN(CC3CC3)CC2)cc1.Cl.O | > 10000 nM | > 10000 nM | 33 nM | > 30 mg/kg
30 | COc1ccc(OCC2CCN(CC3CC3)CC2)cc1.Cl.O | > 100 nM | > 10000 nM | 18 nM | > 30 mg/kg
31 | COC(=O)c1ccc(CN2CCC(COCc3ccc(F)cc3)CC2)cc1.Cl | 313 nM | 1980 nM | 7 nM | > 10 mg/kg

The remaining compounds from weak to strong by Ki [2], led by results:

Row | Ki [1] | IC50 (D(2) dopamine receptor) | Ki [2] | Compound | ED50 (Mus musculus)
32 |  | 4440 nM | 347 nM | c1cnc(OCC2CCN(CC3CC3)CC2)nc1 | 
33 |  | > 10000 nM | 98 nM | CC(O)c1ccc(OCC2CCN(CC3CC3)CC2)cc1 (configuration not stated) | 
34 | 1378 nM | 4670 nM | 44 nM | Cl.c1ccc(OCC2CCN(CC3CC3)CC2)nc1 | > 30 mg/kg
35 |  | 3340 nM | 37 nM | O=C(CC1CCCCN1Cc1ccccc1)c1ccc(F)cc1.O=C(O)/C=C\C(=O)O (configuration not stated) | 4.3 mg/kg
36 |  | 1340 nM | 30 nM | COc1ccc(CN2CCC(COc3ccc(F)cc3)CC2)cc1.O.O=C(O)/C=C\C(=O)O | 6.5 mg/kg
37 | 116 nM | > 10000 nM | 18 nM | CS(=O)(=O)c1ccc(C(=O)CC2CCN(Cc3ccccc3)CC2)cc1 | > 30 mg/kg
38 | 1603 nM | 8300 nM | 18 nM | Cl.OC(Cc1ccccc1)C1CCN(Cc2ccccc2)CC1 (configuration not stated) | < 10 mg/kg
39 | 1323 nM | > 10000 nM | 11 nM | O.OC(CC1CCN(Cc2ccccc2)CC1)c1ccco1 (configuration not stated) | > 30 mg/kg
40 | > 100 nM | 7630 nM | 10 nM | CSc1ccc(C(O)CC2CCN(Cc3ccccc3)CC2)cc1 (configuration not stated) | > 30 mg/kg
41 | 31 nM | 2750 nM | 7 nM | Fc1ccc(OCC2CCN(Cc3ccncc3)CC2)cc1.O | 1.1 mg/kg
42 | 500 nM | 3130 nM | 7 nM | Cl.Oc1ccc(CN2CCC(COCc3ccc(F)cc3)CC2)cc1 | > 10 mg/kg
43 | 272 nM | 4390 nM | 5 nM | Cl.O=[N+]([O-])c1ccc(OCC2CCN(Cc3ccccc3)CC2)cc1 | 14 mg/kg
44 | 313 nM | 6070 nM | 4 nM | COc1ccc(C(=O)CC2CCN(Cc3ccccc3)CC2)cc1 | > 30 mg/kg
45 | < 100 nM | 114 nM | 4 nM | Cl.Fc1ccc(OCCC2CCN(Cc3ccccc3)CC2)cc1.O | 16 mg/kg
46 | 6 nM | 195 nM | 3 nM | O=C(CC1CCN(Cc2ccc(C(F)(F)F)cc2)CC1)c1ccc(F)cc1 | 1.8 mg/kg
47 | 316 nM | 1100 nM | 3 nM | O=C(Cc1ccc(F)cc1)CC1CCN(Cc2ccccc2)CC1.O=C(O)/C=C\C(=O)O | > 30 mg/kg
48 | 15 nM | 179 nM | 2 nM | CC1(CN2CCC(COc3ccc(F)cc3)CC2)CC1(Cl)Cl.O=C(O)/C=C/C(=O)O (configuration not stated) | < 10 mg/kg
49 | 41 nM | 2840 nM | 2 nM | Cl.Fc1ccc(OCC2CCN(CC3CC3)CC2)cc1F | 4.5 mg/kg
